Laboratory results as given in ChEMBL document CHEMBL2062470, “Fungal bis-Naphthopyrones as Inhibitors of Botulinum Neurotoxin Serotype A” (ACS Med Chem Lett, 2012).

What was measured:
[1] = biological target: Botulinum neurotoxin type A (Clostridium botulinum (strain Hall / ATCC 3502 / NCTC 13319 / Type A)) (UniProt P0DPI1); assay: Inhibition of Clostridium botulinum Hall BoNT/A protease activity using Ac-SNKTRIDEANQRATKML-NH2 as substrate at 100 uM after 5 mins by RP-HPLC analysis
Method in brief: (§1)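 HPLC-based BoNT/A protease assay; single-point percent inhibition of protease activity at 100 or 20 μM compound.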

[2] = biological target: Botulinum neurotoxin type A (Clostridium botulinum (strain Hall / ATCC 3502 / NCTC 13319 / Type A)) (UniProt P0DPI1); assay: Inhibition of Clostridium botulinum Hall BoNT/A protease activity using Ac-SNKTRIDEANQRATKML-NH2 as substrate at 20 uM after 5 mins by RP-HPLC analysis; method in brief: as §1
[3] = biological target: Botulinum neurotoxin type A (Clostridium botulinum (strain Hall / ATCC 3502 / NCTC 13319 / Type A)) (UniProt P0DPI1); assay: Inhibition of Clostridium botulinum Hall BoNT/A-mediated paralysis in CD1 mouse phrenic nerve hemidiaphragm assessed as time required to 50% loss of twitch tension at 20 uM measured upto 5 hrs (reference value: 62 mins)
[4] = biological target: Botulinum neurotoxin type A (Clostridium botulinum (strain Hall / ATCC 3502 / NCTC 13319 / Type A)) (UniProt P0DPI1); assay: Inhibition of Clostridium botulinum Hall BoNT/A-mediated paralysis in CD1 mouse phrenic nerve hemidiaphragm assessed as time required to 50% loss of twitch tension at 2 uM measured upto 5 hrs (reference value: 62 mins)
[5] = biological target: Botulinum neurotoxin type A (Clostridium botulinum (strain Hall / ATCC 3502 / NCTC 13319 / Type A), UniProt P0DPI1); assay: Inhibition of Clostridium botulinum Hall BoNT/A protease activity using Ac-SNKTRIDEANQRATKML-NH2 as substrate after 5 mins by RP-HPLC analysis
Sequence of Botulinum neurotoxin type A (P0DPI1 2-448 limits assumed): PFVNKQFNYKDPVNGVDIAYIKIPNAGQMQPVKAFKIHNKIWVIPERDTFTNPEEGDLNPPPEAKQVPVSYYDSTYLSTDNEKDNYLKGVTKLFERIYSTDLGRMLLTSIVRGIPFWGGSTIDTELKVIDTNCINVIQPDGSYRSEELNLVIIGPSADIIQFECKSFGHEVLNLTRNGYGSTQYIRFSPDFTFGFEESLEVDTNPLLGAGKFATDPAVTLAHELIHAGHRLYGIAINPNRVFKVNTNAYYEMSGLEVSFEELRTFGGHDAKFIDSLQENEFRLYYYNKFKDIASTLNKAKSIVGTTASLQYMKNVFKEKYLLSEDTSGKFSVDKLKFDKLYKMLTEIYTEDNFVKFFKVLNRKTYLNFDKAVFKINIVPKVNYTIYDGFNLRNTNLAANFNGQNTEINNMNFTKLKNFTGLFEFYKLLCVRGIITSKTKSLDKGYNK
Method in brief: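 HPLC-based BoNT/A protease assay; percent inhibition measured at nine compound concentrations, with IC50 derived by curve fitting.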

Sequence of Botulinum neurotoxin type A (Clostridium botulinum (strain Hall / ATCC 3502 / NCTC 13319 / Type A)) (P0DPI1 2-448 limits assumed): as above

Compound: CCC[C@H]1Cc2cc3c(-c4c(O)cc(O)c5c(O)c6c(cc45)C[C@H](CCC)OC6=O)c(O)cc(O)c3c(O)c2C(=O)O1
- inhibition [1]: 96%
- inhibition [2]: 85%
- TIME [3]: 3.28 h
- TIME [4]: 3.15 h

Compound: CCOc1ccc(C(Nc2cccnc2)c2cc(Cl)c3cccnc3c2O)cc1 (racemic)
- inhibition [1]: 98%
- inhibition [2]: 96.2%
- IC50 [5]: 2.1 µM
- TIME [3]: 5 h
- TIME [4]: 5 h

Compound: CCC[C@H]1Cc2cc3c(-c4c(O)cc(O)c5c(O)c6c(cc45)C[C@H](CCC)OC6=O)c(O)cc(O)c3c(O)c2C(=O)O1 (single isomer, unassigned; atropisomer)
- inhibition [1]: 80.3%
- inhibition [2]: 67%
- TIME [3]: 1.58 h
- TIME [4]: 2.9 h

Compound: CCC[C@H]1Cc2cc3c(-c4c(O)cc(O)c5c(O)c6c(cc45)C[C@H](CCC)OC6=O)c(O)cc(O)c3c(O)c2C(=O)O1 (single isomer, unassigned; atropisomer) [TALARODERXINE A]
- IC50 [5]: 10.1 µM

Compound: CC1CC(=O)c2c(cc3c(-c4c(O)cc(O)c5c(O)c6c(cc45)OC(C)CC6=O)c(O)cc(O)c3c2O)O1 (stereo not drawn) [CEPHALOCHROMIN]
- inhibition [1]: 72%
- inhibition [2]: 45%
- IC50 [5]: 29.2 µM
- TIME [3]: 0.983 h

Compound: C[C@H]1Oc2cc3c(-c4c(O)cc(O)c5c(O)c6c(cc45)O[C@H](C)[C@@H](C)C6=O)c(O)cc(O)c3c(O)c2C(=O)[C@@H]1C [CHAETOCHROMIN A]
- inhibition [1]: 74%
- inhibition [2]: 55%
- IC50 [5]: 24.6 µM
- TIME [3]: 3.13 h
- TIME [4]: 1.73 h

Compound: COC(=O)[C@]12Oc3ccc(-c4ccc5c(c4O)C(=O)C4=C(O)C[C@@H](C)[C@H](O)[C@@]4(C(=O)OC)O5)c(O)c3C(=O)C1=C(O)C[C@@H](C)[C@@H]2O [SECALONIC ACID A]
- inhibition [1]: 64.5%
- inhibition [2]: 39.1%
- IC50 [5]: 28.6 µM
- TIME [3]: 1.12 h

Compound: Cc1cc(O)c2c(c1)C(=O)c1c(c(O)cc(O)c1-c1c(O)cc(O)c3c1C(=O)c1cc(C)cc(O)c1C3=O)C2=O [SKYRIN]
- inhibition [1]: 74.3%
- inhibition [2]: 40.3%
- IC50 [5]: 31.5 µM
- TIME [3]: 1.35 h
- TIME [4]: 1.07 h

Compound: CCC[C@H]1Cc2cc3c(-c4c(O)cc(O)c5c(O)c6c(cc45)C[C@H](CCC)OC6=O)c(O)cc(O)c3c(O)c2C(=O)O1 [TALARODERXINE A]
- IC50 [5]: 3.7 µM
